Experimental data from ChEMBL document CHEMBL5344479, “N-Arylsulfonamide-based adenosine analogues to target RNA cap N7-methyltransferase nsp14 of SARS-CoV-2” (RSC Med Chem, 2024).
pIC50: −log10 of the molar value.

What was measured:
[1] = molecular target: Replicase polyprotein 1ab (Severe acute respiratory syndrome coronavirus 2) (UniProt P0DTD1); assay: Inhibition of N-terminal hexa-histidine tagged recombinant SARS-CoV-2 nsp14 RNA cap N7-methyltransferase activity expressed in Escherichia coli C2566 assessed as residual enzyme activity using GpppAC4 synthetic RNA and [3H]-SAM as substrate at 50 uM incubated for 30 mins by filter binding assay based liquid scintillation counter analysis relative to control
Method in brief: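 Recombinant nsp14 (10 nM), purified by cobalt IMAC and size exclusion, was premixed with compound at 50 µM (2.5% final DMSO). Then 0.7 µM GpppAC4 RNA, 1.9 µM SAM and 0.1 µM 3H-SAM were added in 40 mM Tris-HCl pH 8.0, 1 mM DTT, 1 mM MgCl2. After 30 min at 30 °C, reactions were stopped by 10-fold ice-cold water dilution, DEAE-filtered, washed and scintillation-counted.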

[2] = molecular target: Replicase polyprotein 1ab (Severe acute respiratory syndrome coronavirus 2, UniProt P0DTD1); assay: Inhibition of N-terminal hexa-histidine tagged recombinant SARS-CoV-2 nsp14 RNA cap N7-methyltransferase activity expressed in Escherichia coli C2566 using GpppAC4 synthetic RNA and [3H]-SAM as substrate incubated for 30 mins by filter binding assay based liquid scintillation counter analysis

SMILES	Activity [1]	pIC50 [2]
CCN(Cc1cn(C[C@H]2O[C@@H](n3cnc4c(N)ncnc43)[C@H](O)[C@@H]2O)nn1)S(=O)(=O)c1ccc(F)cc1	93%	–
COc1ccc(S(=O)(=O)NCc2cn(C[C@H]3O[C@@H](n4cnc5c(N)ncnc54)[C@H](O)[C@@H]3O)nn2)cc1	63%	–
CCN(Cc1cn(C[C@H]2O[C@@H](n3cnc4c(N)ncnc43)[C@H](O)[C@@H]2O)nn1)S(=O)(=O)c1ccc(Cl)cc1	69%	–
Cc1cccc(S(=O)(=O)NCc2cn(C[C@H]3O[C@@H](n4cnc5c(N)ncnc54)[C@H](O)[C@@H]3O)nn2)c1	82%	–
Cc1ccc(S(=O)(=O)NCCS(=O)(=O)C[C@H]2O[C@@H](n3cnc4c(N)ncnc43)[C@H](O)[C@@H]2O)cc1	38%	4.31
CCN(CCNS(=O)(=O)c1ccccc1)C[C@H]1O[C@@H](n2cnc3c(N)ncnc32)[C@H](O)[C@@H]1O	87%	–
Nc1ncnc2c1ncn2[C@@H]1O[C@H](CSCCNS(=O)(=O)c2ccc(Cl)cc2[N+](=O)[O-])[C@@H](O)[C@H]1O	2%	6.05
Nc1ncnc2c1ncn2[C@@H]1O[C@H](CSCCNS(=O)(=O)c2ccc([N+](=O)[O-])cc2)[C@@H](O)[C@H]1O	9%	5.33
Nc1ncnc2c1ncn2[C@@H]1O[C@H](Cn2cc(CNS(=O)(=O)c3ccccc3)nn2)[C@@H](O)[C@H]1O	59%	–
Nc1ncnc2c1ncn2[C@@H]1O[C@H](CSCCNS(=O)(=O)c2ccccc2[N+](=O)[O-])[C@@H](O)[C@H]1O	0%	5.69
CCN(CCNS(=O)(=O)c1ccc(C)cc1)C[C@H]1O[C@@H](n2cnc3c(N)ncnc32)[C@H](O)[C@@H]1O	66%	–
CCN(CCNS(=O)(=O)c1ccc([N+](=O)[O-])cc1)C[C@H]1O[C@@H](n2cnc3c(N)ncnc32)[C@H](O)[C@@H]1O	57%	–
Nc1ncnc2c1ncn2[C@@H]1O[C@H](CS(=O)(=O)CCNS(=O)(=O)c2ccccc2)[C@@H](O)[C@H]1O	48%	4.63
Cc1ccc(S(=O)(=O)NCCSC[C@H]2O[C@@H](n3cnc4c(N)ncnc43)[C@H](O)[C@@H]2O)cc1	10%	5.66
N#Cc1ccc(S(=O)(=O)NCCS(=O)(=O)C[C@H]2O[C@@H](n3cnc4c(N)ncnc43)[C@H](O)[C@@H]2O)cc1	42%	4.28
CCN(CCNS(=O)(=O)c1ccc(C(F)(F)F)cc1)C[C@H]1O[C@@H](n2cnc3c(N)ncnc32)[C@H](O)[C@@H]1O	83%	–

SMILES	Activity [1]	pIC50 [2]
Nc1ncnc2c1ncn2[C@@H]1O[C@H](CS(=O)(=O)CCNS(=O)(=O)c2ccc([N+](=O)[O-])cc2)[C@@H](O)[C@H]1O	27%	4.56
Nc1ncnc2c1ncn2[C@@H]1O[C@H](CS(=O)(=O)CCNS(=O)(=O)c2ccc(C(F)(F)F)cc2)[C@@H](O)[C@H]1O	37%	4.42
CCN(Cc1cn(C[C@H]2O[C@@H](n3cnc4c(N)ncnc43)[C@H](O)[C@@H]2O)nn1)S(=O)(=O)c1ccc(C)cc1	59%	–
Nc1ncnc2c1ncn2[C@@H]1O[C@H](Cn2cc(CNS(=O)(=O)c3ccc(F)cc3)nn2)[C@@H](O)[C@H]1O	91%	–
N#Cc1ccc(S(=O)(=O)NCCSC[C@H]2O[C@@H](n3cnc4c(N)ncnc43)[C@H](O)[C@@H]2O)cc1	21%	4.81
Nc1ncnc2c1ncn2[C@@H]1O[C@H](CSCCNS(=O)(=O)c2ccccc2)[C@@H](O)[C@H]1O	13%	5.34
CCN(Cc1cn(C[C@H]2O[C@@H](n3cnc4c(N)ncnc43)[C@H](O)[C@@H]2O)nn1)S(=O)(=O)c1ccc(C(F)(F)F)cc1	47%	–
CCN(Cc1cn(C[C@H]2O[C@@H](n3cnc4c(N)ncnc43)[C@H](O)[C@@H]2O)nn1)S(=O)(=O)c1ccc(OC)cc1	60%	–
Nc1ncnc2c1ncn2[C@@H]1O[C@H](Cn2cc(CNS(=O)(=O)c3ccc(Cl)cc3)nn2)[C@@H](O)[C@H]1O	72%	–
Cc1ccc(S(=O)(=O)NCc2cn(C[C@H]3O[C@@H](n4cnc5c(N)ncnc54)[C@H](O)[C@@H]3O)nn2)cc1	50%	–
CCN(Cc1cn(C[C@H]2O[C@@H](n3cnc4c(N)ncnc43)[C@H](O)[C@@H]2O)nn1)S(=O)(=O)c1ccccc1	84%	–
COc1ccc(S(=O)(=O)NCCSC[C@H]2O[C@@H](n3cnc4c(N)ncnc43)[C@H](O)[C@@H]2O)c([N+](=O)[O-])c1	0%	6.05
CCN(CCNS(=O)(=O)c1ccc(C#N)cc1)C[C@H]1O[C@@H](n2cnc3c(N)ncnc32)[C@H](O)[C@@H]1O	67%	–
Nc1ncnc2c1ncn2[C@@H]1O[C@H](Cn2cc(CNS(=O)(=O)c3ccc(C(F)(F)F)cc3)nn2)[C@@H](O)[C@H]1O	81%	–
Nc1ncnc2c1ncn2[C@@H]1O[C@H](CSCCNS(=O)(=O)c2ccc(C(F)(F)F)cc2)[C@@H](O)[C@H]1O	7%	5.14
